Measurements published in PubChem BioAssay.
The source made the active and inactive calls.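 How the source made its calls, unless noted: active means NADPH fluorescence slope more negative than the mean of all samples by about 3 SD, 99.7% confidence; inactive means the rest.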

Legend:
[1] = inhibitors of TNFa-induced NFkB p65 translocation, primary screen, imaging, HUVEC, MLSMR starter and 10KST1 sets (AID 438;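 active means inhibition above 20% together with a positive visual image hit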;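 further: compound added about 3h40 before a 20 min TNFalpha stimulation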;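 on inhibition: signal is the nuclear over cytoplasmic p65 intensity ratio per well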); conditions: HUVEC TNFa-induced p65 nuclear translocation; cell count: measured here: nuclei count (cytotoxicity indicator), at 2.08 µM; inhibition: at 2 µM, stronger effect = higher value, 0% TNFa-plus-vehicle, 100% no-TNFa wells
[2] = reduction of polyQ htt aggregates in cells – imaging, exon1htt(103Q)mCFP cells, high-content imaging, primary screen (AID 483;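 active means visual image review flags a hit and inhibition of aggregation exceeds 20%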;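 further: compound exposure lasted 3 days before fixation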;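 on nuclei count: percent of the per-plate median nuclei count of sample wells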); conditions: exon1htt(103Q)mCFP cell line, aggregate imaging, at 2 µM; inhibition of aggregation: stronger effect = higher value; nuclei count: measured here: cell count, toxicity
[3] = endothelial E-selectin expression blockers – imaging, HUVEC, immunofluorescence, MLSMR starter and 10KST1 sets, primary screen (AID 487;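 active means visually confirmed hit in the image check and inhibition above 20%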;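 on inhibition: signal is fraction of cell area covered by stained E-selectin grains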;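 on nuclei count: 100% = median nuclei count of all wells on the same plate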); conditions: HUVEC TNFalpha-induced E-selectin immunofluorescence imaging, at 2 µM; inhibition: stronger effect = higher value; nuclei count: measured here: cell number, toxicity
[4] = target: Voltage-gated potassium channel subunit beta-2 (Rattus norvegicus) (UniProt P62483); assay: inhibitors of rat Kvbeta2 reductase activity – biochemical, NADPH fluorescence, primary screen (AID 622;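 active means fluorescence slope higher than the sample average by over 3 SD, cut at about -0.22 in these data, passing the limit was not always enough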;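 further: slope of raw intensity against log time taken from 70 to 1610 s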); conditions: recombinant KvBeta, 4-cyanobenzaldehyde reduction, at 10 µM, stronger effect = higher value
[5] = target: Voltage-gated potassium channel subunit beta-2 (Rattus norvegicus) (UniProt P62483); assay: enhancers of rat Kvbeta2 NADPH turnover – biochemical, NADPH fluorescence, primary screen (AID 623); conditions: Recombinant KvBeta, NADPH fluorescence decrease slope, 10 min; at 10 µM; stronger effect = lower value;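 further: fluorescence intensity change per second fitted from 20 to 320 s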
[6] = target: Alpha-2C adrenergic receptor (Homo sapiens) (UniProt P18825); assay: compounds altering alpha2C-coupled GIRK flux – cell-based, HEK293 alpha2C/GIRK1/2, thallium flux, primary screen (AID 624;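 active means fluorescence slope after compound addition differing from the mean of all screened samples at 99.7% confidence, in either direction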;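 further: slope of fluorescence ratio to pre-addition baseline per second over 15 to 24 s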); conditions: thallium flux BTC fluorescence, at 10 µM, actives lie on both sides
[7] = inhibitors of larval lipid processing in zebrafish, primary screen, whole organism, PED6 fluorescence, gall bladder and intestine (AID 686;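 active means a full or partial loss of lipid-probe fluorescence in the fish gall bladder, intestine or both, judged by eye; inactive means no fluorescence loss, or compound toxic to the fish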;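 further: larvae 5 to 7 days old with five fish per well; signal comes from phospholipase A2 cleavage of quenched PED6 carried via bile; overnight exposure to compound and PED6 before scoring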); conditions: Zebrafish larvae PED6 lipid processing, fluorescence scoring; screened at 20 µM (by protocol)
Outline: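 Also added: quenched phospholipase substrate PED6, 100 nM final, ingested by larvae; System: zebrafish larvae, 5-7 d; Quantity: 5 larvae per well; Compound: 20 µM single dose; Schedule: overnight compound and PED6 incubation; Read-out: visual per-well fluorescence inhibition score; Measured by: By-eye fluorescence microscopy; Medium: E3.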

[8] = blockers of RIG-like receptor reporter activation – cell-based, Sendai virus stimulus, luciferase, 10K MLSCN set, TLR/RLR signaling modifier project, primary screen (AID 602276;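 active means inhibition at or above 50% at 10 µM; inactive means inhibition below 50%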;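 further: firefly luciferase from ISG56 promoter only with Renilla not read in this screen; 0% = Sendai virus plus DMSO and 100% = medium plus DMSO without virus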); conditions: HEK293 RL24 IRF3 luciferase reporter, at 10 µM, stronger effect = higher value
[9] = TLR3 IRF3 reporter activation blockers – cell-based, poly I:C stimulus, luciferase, 10K MLSCN set, primary screen (AID 602277;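 active means inhibition of the reporter signal at or above 50%; inactive means inhibition below 50%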); conditions: HEK293-TLR3 RL24 IRF3 luciferase reporter, at 10 µM, stronger effect = higher value

Sequence of Voltage-gated potassium channel subunit beta-2 (Rattus norvegicus) (P62483 whole entry, looked up): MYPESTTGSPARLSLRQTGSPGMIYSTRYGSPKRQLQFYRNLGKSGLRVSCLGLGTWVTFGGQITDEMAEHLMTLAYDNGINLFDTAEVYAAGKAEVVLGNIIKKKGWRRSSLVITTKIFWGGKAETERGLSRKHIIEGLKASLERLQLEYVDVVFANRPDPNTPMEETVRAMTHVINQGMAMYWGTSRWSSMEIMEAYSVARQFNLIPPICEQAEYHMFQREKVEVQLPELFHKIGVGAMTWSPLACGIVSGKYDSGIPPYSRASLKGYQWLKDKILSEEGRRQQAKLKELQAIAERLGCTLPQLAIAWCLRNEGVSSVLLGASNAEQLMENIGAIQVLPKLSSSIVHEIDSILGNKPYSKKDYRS
Sequence of Alpha-2C adrenergic receptor (Homo sapiens) (P18825 whole entry, looked up): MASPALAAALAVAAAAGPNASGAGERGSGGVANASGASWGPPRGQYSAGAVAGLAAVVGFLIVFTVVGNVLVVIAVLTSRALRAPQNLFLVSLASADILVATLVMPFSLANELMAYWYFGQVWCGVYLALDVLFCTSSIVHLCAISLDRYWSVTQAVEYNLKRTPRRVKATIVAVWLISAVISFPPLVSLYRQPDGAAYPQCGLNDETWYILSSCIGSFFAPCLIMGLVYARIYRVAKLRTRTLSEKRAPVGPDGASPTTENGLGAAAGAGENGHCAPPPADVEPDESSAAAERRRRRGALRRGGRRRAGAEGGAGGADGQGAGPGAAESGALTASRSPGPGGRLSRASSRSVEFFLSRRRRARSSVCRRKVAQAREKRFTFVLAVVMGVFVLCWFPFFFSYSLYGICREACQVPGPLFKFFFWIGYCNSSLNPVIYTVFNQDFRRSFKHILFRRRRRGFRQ

Row | SMILES | cell count [1] | inhibition [1] | inhibition of aggregation [2] | nuclei count [2] [%] | inhibition [3] | nuclei count [3] [%] | fluorescence slope [4] | NADPH fluorescence slope [5] | slope [6] | outcome [7] | inhibition [8] | inhibition [9]
1 | c1ccc2c(SCc3cn4cccnc4n3)ncnc2c1 | 553 | -14.3% (inactive) | 0.5% (inactive) | 109 | 6.3% (inactive) | 93.9 | -0.341 (inactive) | -5.7e-05 (inactive) | 0.00553 (inactive) | inactive | 3.66% (inactive) | -0.28% (inactive)
2 | O=C(NC1=NCCS1)c1ccc2c(c1)C(=O)N(Cc1ccco1)C2=O | 447 | 0% (inactive) | 19.6% (inactive) | 96.6 | -60.7% (inactive) | 111 | -0.387 (inactive) | 2.7e-06 (inactive) | 0.00529 (inactive) | inactive | 19.1% (inactive) | 24.4% (inactive)
3 | CC1(C)CC(=O)C(C=NC(CCC(N)=O)C(=O)O)=C(O)C1 (centres undefined) | 520 | -22.3% (inactive) | -15.6% (inactive) | 113 | 54.4% (active) | 93.1 | -0.382 (inactive) | -1e-05 (inactive) | 0.00504 (inactive) | inactive | 13.3% (inactive) | 13.8% (inactive)
4 | CCn1nnnc1SCC(=O)N1c2ccccc2CCc2ccccc21 | 568 | -4.6% (inactive) | 2% (inactive) | 96.3 | -32.7% (inactive) | 117 | -0.377 (inactive) | -5.8e-05 (inactive) | 0.00737 (inactive) | inactive | 1.39% (inactive) | 1.68% (inactive)
5 | O=C1c2ccccc2C(=O)N1c1cccc(-c2nc3ccccc3o2)c1 | 464 | 7.6% (inactive) | 4% (inactive) | 104 | -175% (inactive) | 130 | -0.384 (inactive) | -5.2e-05 (inactive) | 0.00482 (inactive) | inactive | 2.66% (inactive) | 4.23% (inactive)
6 | CCOc1nc(-c2ccccc2O)nc2ccccc12 | 716 | -3.1% (inactive) | -11.6% (inactive) | 104 | -148% (inactive) | 116 | -0.437 (inactive) | -2.5e-05 (inactive) | 0.00628 (inactive) | inactive | 6.19% (inactive) | 9.49% (inactive)
7 | CCOC(=O)c1ccc2[nH]c3c(c2c1)CCCCC3=O | 681 | -11% (inactive) | -12.9% (inactive) | 106 | 32% (inactive) | 96.5 | -0.389 (inactive) | -5.3e-05 (inactive) | 0.00399 (inactive) | inactive | -36.8% (inactive) | -77.8% (inactive)
8 | O=C(CSc1ccc(-c2ccccc2)nn1)N1CCOCC1 | 664 | -5.6% (inactive) | -24% (inactive) | 118 | 57.9% (active) | 132 | -0.452 (inactive) | -4.4e-05 (inactive) | 0.00495 (inactive) | inactive | 5.28% (inactive) | -10.6% (inactive)
9 | O=C(Nc1ccc2[nH]c3c(c2c1)CCCC3)c1ccco1 | 446 | -20.5% (inactive) | 31% (inactive) | 85.7 | 78.9% (active) | 103 | -0.288 (inactive) | -4.7e-05 (inactive) | 0.00582 (inactive) | inactive | -30.4% (inactive) | -98.2% (inactive)
10 | O=C(Nc1cccc(OCC(=O)N2CCOCC2)c1)C1CCCCC1 | 428 | 4.9% (inactive) | 5.7% (inactive) | 95.1 | -22.9% (inactive) | 94.2 | -0.471 (inactive) | -5.6e-05 (inactive) | 0.0056 (inactive) | inactive | 11.4% (inactive) | 12.7% (inactive)
11 | CCN(CC)S(=O)(=O)c1ccc2c(c1)nc(SCn1nnc3ccccc3c1=O)n2CC | 765 | 6% (inactive) | 6.8% (inactive) | 94.2 | -114% (inactive) | 129 | -0.433 (inactive) | -6.2e-05 (inactive) | 0.00509 (inactive) | inactive | 15.4% (inactive) | 11.9% (inactive)
12 | O=C(c1ccccc1)c1ccc(N2CCNCC2)cc1 | 395 | 4.3% (inactive) | -14.4% (inactive) | 92.6 | 2.4% (inactive) | 102 | -0.518 (inactive) | 5.3e-06 (inactive) | 0.00569 (inactive) | inactive | -41.5% (inactive) | -73.5% (inactive)
13 | O=C(CSc1ncn[nH]1)NC1CC2CCC1C2 (centres undefined) | 264 | -16.8% (inactive) | 17% (inactive) | 80.8 | 56.4% (inactive) | 53 | -0.448 (inactive) | -3.5e-05 (inactive) | 0.00492 (inactive) | inactive | 2.17% (inactive) | 7.86% (inactive)
14 | COc1ccc(NC(=O)CSc2ccccn2)cc1OC | 554 | -42.2% (inactive) | 5.1% (inactive) | 107 | 10.4% (inactive) | 88.2 | -0.384 (inactive) | -1.5e-05 (inactive) | 0.00501 (inactive) | inactive | -19.5% (inactive) | -27.7% (inactive)
15 | Cc1csc(NC(=O)Nc2cccc(Cl)c2)n1 | 506 | 1.8% (inactive) | -3.3% (inactive) | 97.5 | -98.3% (inactive) | 113 | -0.373 (inactive) | -3.7e-05 (inactive) | 0.00525 (inactive) | active; weak signal in gallbladder only | -37.7% (inactive) | -119% (inactive)
16 | CCSCc1nnc(SCC(=O)Nc2cccc(SC)c2)n1C | 492 | -5.8% (inactive) | 0.2% (inactive) | 101 | -43.2% (inactive) | 147 | -0.452 (inactive) | -4.6e-05 (inactive) | 0.00484 (inactive) | inactive | 9.84% (inactive) | 18.9% (inactive)
17 | COc1ccc2c3c(c(=O)oc2c1OCC(N)=O)CCCC3 | 609 | -3.8% (inactive) | -17.4% (inactive) | 111 | -29.2% (inactive) | 102 | -0.0534 (active) | -8.5e-06 (inactive) | 0.00487 (inactive) | inactive | 14% (inactive) | 2.31% (inactive)
